Published values of several laboratories.
Protocols differ between the studies behind these lines.
MAOB: Amine oxidase [flavin-containing] B (MAOB, Homo sapiens, UniProt P27338)

SMILES	target	observed	mode	technique	concentration	quantity	value
C#CCN[C@@H]1CCc2ccccc21	MAOB	enzyme activity	inhibitor		1 µM	inhibition	87.2%
NC/C(=C\F)COc1cccc(Cn2c(=S)[nH]c(=O)c3[nH]cnc32)c1	MAOB	enzyme activity	inhibitor		200 pM	inhibition	29.1%
O=C(N[C@@H](CSCc1nc2cc([N+](=O)[O-])ccc2[nH]1)C(=O)NO)c1ccccc1	Lactoylglutathione lyase (GLO1, Homo sapiens, UniProt Q04760)	enzyme activity	inhibitor		1 µM	inhibition	13.6%
CCCCC(=O)Nc1ccc(-c2ccc3ncn(CCC)c(=O)c3c2)cn1	Tyrosine-protein kinase HCK (HCK, Homo sapiens, UniProt P08631)	binding		competition with immobilised ligand	0.5 µM	remaining binding	98%
Nc1ncnc2c1ncn2[C@@H]1O[C@H](COP(=O)(O)OP(=O)(O)OP(=O)(O)O)[C@@H](O)[C@H]1O	GUK1 (Homo sapiens, UniProt Q16774)	enzyme activity	substrate			Km	102 µM
C1=C/COCc2cc(ccc2OCCN2CCCC2)Nc2nccc(n2)-c2cccc(c2)COC/1	Ribosomal protein S6 kinase alpha-6, N-terminal kinase domain (RPS6KA6, Homo sapiens, UniProt Q9UK32)	cell-free assay			0.1 µM	remaining signal	78%
O=C(Nc1ccc(Cl)c(Br)c1)c1ccc2c(c1)C(=O)NC2=O	MAOB	enzyme activity	inhibitor		1 µM	inhibition	97.5%
Cc1cc(S(=O)(=O)N[C@H]2CC[C@H](CN3CCN(c4ccc(C5CCC(=O)NC5=O)cc4F)CC3)CC2)ccc1Nc1ncc(C(F)(F)F)c(N2CCC[C@](C)(O)C2)n1 (stereo partly drawn)	NUAK family SNF1-like kinase 2 (NUAK2, Homo sapiens, UniProt Q9H093)	binding		competition with immobilised ligand	1 µM	remaining binding	26%
O=C(Nc1ccccc1Br)c1ccc2c(c1)C(=O)NC2=O	MAOB	enzyme activity	inhibitor		1 µM	inhibition	< 5%
COc1ccc2oc(-c3ccc4nc(N)oc4c3)c/c(=N\c3ccccc3NC(=O)CCN)c2c1	Phosphatidylinositol 3-kinase C2 domain-containing subunit gamma (PIK3C2G, Homo sapiens, UniProt O75747)	binding			1 µM	remaining binding	37%
O=C(Nc1cc(Cl)cc(Cl)c1)c1ccc2c(c1)C(=O)NC2=O	MAOB	enzyme activity	inhibitor		1 µM	inhibition	89.3%
C#Cc1cc(-c2cc(Nc3nc(N[C@@H](C)c4ccc(F)cn4)ncc3Cl)n[nH]2)ccc1C=O	Dual specificity tyrosine-phosphorylation-regulated kinase 4 (DYRK4, Homo sapiens, UniProt Q9NR20)	enzyme activity	inhibitor		0.2 µM	inhibition	4.78%
